18 compounds from ChEMBL document CHEMBL1153207, “Continued exploration of the triazolopyridine scaffold as a platform for p38 MAP kinase inhibition” (Bioorg Med Chem Lett, 2010) can be followed below.

The target of data set [1] is Mitogen-activated protein kinase 14 (Homo sapiens, UniProt Q16539). The experiment in a line: Inhibition of p38 alpha.
Data set [2] is described as follows: Metabolic stability in rat liver microsomes at 2 uM. The format is ADME, Microsome. The settings on record: read-out: Stability. For orientation: Microsomes from liver hold many membrane-bound enzymes, among them those of drug oxidation.
A short description of data set [3]: Metabolic stability in human liver microsomes at 2 uM. In kind it is ADME, Microsome. The settings on record: read-out: Stability.
Data set [4] deals with Rattus norvegicus. As to the kind of experiment: Inhibition of LPS-stimulated TNFalpha release Lewis rat at 5 mg/kg after 4 hrs by ELISA. The format is functional. The procedure, abridged: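 Male Lewis rats were pre-dosed with compound at set times before an iv lipopolysaccharide challenge. Blood was taken 1.5 h after challenge and TNF-α levels were measured by ELISA.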
On the technique in general: In an ELISA, binding on a coated surface is turned into a signal by an enzyme label.

Mitogen-activated protein kinase 14, sequence (Q16539 whole entry): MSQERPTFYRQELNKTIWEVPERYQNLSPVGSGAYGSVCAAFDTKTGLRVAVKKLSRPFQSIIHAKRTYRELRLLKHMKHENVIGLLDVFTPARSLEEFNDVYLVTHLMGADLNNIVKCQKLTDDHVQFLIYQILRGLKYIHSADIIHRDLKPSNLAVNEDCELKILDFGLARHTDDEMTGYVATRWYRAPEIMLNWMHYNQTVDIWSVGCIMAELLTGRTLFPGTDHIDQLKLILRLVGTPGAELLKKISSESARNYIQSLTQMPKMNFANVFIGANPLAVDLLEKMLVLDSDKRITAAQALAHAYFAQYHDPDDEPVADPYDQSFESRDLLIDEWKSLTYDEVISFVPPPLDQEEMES

Take `Fc1ccc(Sc2ccc3nnc(-c4ccc(F)cc4F)n3c2)c(F)c1`: the IC50 (commonly the concentration at which inhibition is half-maximal) in data set [1] was found to be 7.2 nM.

On to `CC(C)c1nnc2ccc(Sc3ccc(F)cc3F)c(Cl)n12`, for which the remaining at 2 µM in data set [2] amounted to 23%; in data set [3] it was 65%.

As to `COC(=O)c1ccc(-c2nnc3ccc(Sc4ccc(F)cc4F)cn23)cc1`, the 50% inhibitory concentration (IC50) in data set [1] was found to be 322 nM.

Take `CC(C)c1nnc2ccc(C(=O)Nc3cc(F)cc(F)c3)cn12`: in data set [1], the IC50 is > 10000 nM.

With `CC(C)c1nnc2cc(Cl)c(Sc3ccc(F)cc3F)c(Br)n12`, the remaining at 2 µM in data set [2] amounted to 9%; in data set [3], 24%.

As to `O=C(O)c1ccc(-c2nnc3ccc(Sc4ccc(F)cc4F)cn23)cc1`, the IC50 in data set [1] came to 1170 nM.

On to `CC(C)c1nnc2ccc(Sc3ccc(F)cc3C(F)(F)F)cn12`, for which the IC50 in data set [1] was > 10000 nM.

For the compound `CC(C)c1nnc2ccc(C(=O)c3ccc(F)cc3F)cn12`, the remaining at 2 µM was found to be 88% in data set [2] and 74% in data set [3]. This compound registered an IC50 in data set [1] of 1050 nM.

Turning to `CC(C)c1nnc2cc(Cl)c(Sc3ccc(F)cc3F)cn12`, the remaining at 2 µM was determined as 37% in data set [2] and 71% in data set [3].

`CC(C)c1nnc2ccc(Sc3ccc(Cl)cc3Cl)cn12` displayed an IC50 in data set [1] of 8240 nM.

On to `CC(C)c1nnc2ccc(Sc3ccc(F)cc3F)cn12`, for which, in data set [4], 5 mg/kg produced 61% inhibition in vivo. The figures for the remaining at 2 µM in data set [2] and in data set [3] were 46% and 89%, respectively.

In data set [1], `CC(C)c1nnc2ccc(C(=O)Cc3cc(F)cc(F)c3)cn12` returned an IC50 of 7370 nM.

With `CC(C)c1nnc2cc(Cl)c(Sc3ccc(F)cc3F)c(Cl)n12`, the figures for the remaining at 2 µM in data set [2] and in data set [3] were 20% and 39%, respectively.

Consider `CC(C)c1nnc2ccc(S(=O)(=O)c3ccc(F)cc3F)cn12`, for which the IC50 in data set [1] was > 10000 nM.

Regarding `CC(C)c1nnc2ccc(Sc3ccc(Br)cc3C(F)(F)F)cn12`, the IC50 in data set [1] is > 10000 nM.

`CC(C)c1nnc2ccc(CCc3ccc(F)cc3F)cn12`: the figures for the remaining at 2 µM in data set [2] and in data set [3] were 54% and 53%, respectively. 85 nM corresponded to half-maximal inhibition in data set [1] (IC50).

Regarding `Fc1ccc(Sc2ccc3nnc(C4CCNCC4)n3c2)c(F)c1`, the IC50 in data set [1] was 3770 nM.

`CC(C)c1nnc2ccc([S+]([O-])c3ccc(F)cc3F)cn12` (centres undefined): the remaining at 2 µM in data set [2] and in data set [3] was 100% in each case.
